Laboratory results: ChEMBL document CHEMBL1154352, “Toll-like receptor 7 selective synthetic oligoribonucleotide agonists: synthesis and structure-activity relationship studies” (J Med Chem, 2009)
Calls of active or inactive are those of the source. The calls are words filed in the database; no cut-off is given here.

What was measured:
[1] = target: Toll-like receptor 3 (Homo sapiens) (UniProt O15455); assay: Activation of human TLR3 expressed in HEK293 assessed as induction of NF-kappaB activity reporter gene assay; format: cell-based
[2] = target: T1, Toll-like receptor 8 (Homo sapiens) (UniProt Q9NR97); assay: Activation of human TLR8 expressed in HEK293XL assessed as fold induction of NF-kappaB activity at 50 ug/ml after 18 hrs by reporter gene assay relative to control
T1 sequence (whole entry): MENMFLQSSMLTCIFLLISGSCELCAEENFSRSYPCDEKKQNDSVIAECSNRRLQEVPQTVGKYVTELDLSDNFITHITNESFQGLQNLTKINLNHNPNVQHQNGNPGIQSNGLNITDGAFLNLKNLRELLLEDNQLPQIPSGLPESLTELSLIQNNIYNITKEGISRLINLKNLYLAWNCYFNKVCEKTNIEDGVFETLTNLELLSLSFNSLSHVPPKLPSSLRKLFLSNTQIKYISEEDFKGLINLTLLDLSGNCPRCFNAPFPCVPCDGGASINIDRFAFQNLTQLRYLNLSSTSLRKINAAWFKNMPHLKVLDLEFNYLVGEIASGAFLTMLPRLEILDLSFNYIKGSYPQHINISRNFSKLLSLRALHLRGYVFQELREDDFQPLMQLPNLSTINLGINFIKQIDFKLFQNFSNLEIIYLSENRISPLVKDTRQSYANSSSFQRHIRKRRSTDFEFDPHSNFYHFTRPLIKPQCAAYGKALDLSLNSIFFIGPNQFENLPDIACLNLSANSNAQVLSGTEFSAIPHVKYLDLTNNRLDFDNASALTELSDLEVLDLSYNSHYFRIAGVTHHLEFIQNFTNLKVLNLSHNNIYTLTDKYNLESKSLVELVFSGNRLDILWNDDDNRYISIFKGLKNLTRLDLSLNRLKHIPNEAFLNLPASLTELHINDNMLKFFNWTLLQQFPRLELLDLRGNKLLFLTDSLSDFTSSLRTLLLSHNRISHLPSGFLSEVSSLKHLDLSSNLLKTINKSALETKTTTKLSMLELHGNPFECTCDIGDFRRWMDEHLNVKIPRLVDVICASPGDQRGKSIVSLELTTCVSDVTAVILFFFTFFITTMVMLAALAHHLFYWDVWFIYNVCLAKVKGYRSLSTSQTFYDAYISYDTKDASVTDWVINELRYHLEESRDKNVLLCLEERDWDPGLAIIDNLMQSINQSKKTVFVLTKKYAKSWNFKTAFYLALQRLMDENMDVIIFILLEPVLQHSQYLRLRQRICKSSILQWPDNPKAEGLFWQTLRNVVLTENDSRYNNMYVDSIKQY
How it was run: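 HEK293 cells stably expressing human TLR7 or TLR8, transiently transfected with SEAP reporter plasmid; medium replaced, SIMRA compounds added, 18 h incubation. Supernatant SEAP measured by QuantiBlue; expressed as fold increase in NF-κB activity over PBS control. Tabulated data at 50 μg/mL, representative of three independent experiments.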

[3] = Metabolic stability in human serum assessed as full length product remaining after 10 mins by HPLC; format: ADME, cell-free; conditions: read-out: Stability
How it was run: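 About 0.5 A260 units compound in 1% human serum in PBS, 37 °C; aliquot taken at 10 min, analysed by anion-exchange HPLC for percent intact full-length product.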

Toll-like receptor 3 (Homo sapiens), sequence (O15455 whole entry): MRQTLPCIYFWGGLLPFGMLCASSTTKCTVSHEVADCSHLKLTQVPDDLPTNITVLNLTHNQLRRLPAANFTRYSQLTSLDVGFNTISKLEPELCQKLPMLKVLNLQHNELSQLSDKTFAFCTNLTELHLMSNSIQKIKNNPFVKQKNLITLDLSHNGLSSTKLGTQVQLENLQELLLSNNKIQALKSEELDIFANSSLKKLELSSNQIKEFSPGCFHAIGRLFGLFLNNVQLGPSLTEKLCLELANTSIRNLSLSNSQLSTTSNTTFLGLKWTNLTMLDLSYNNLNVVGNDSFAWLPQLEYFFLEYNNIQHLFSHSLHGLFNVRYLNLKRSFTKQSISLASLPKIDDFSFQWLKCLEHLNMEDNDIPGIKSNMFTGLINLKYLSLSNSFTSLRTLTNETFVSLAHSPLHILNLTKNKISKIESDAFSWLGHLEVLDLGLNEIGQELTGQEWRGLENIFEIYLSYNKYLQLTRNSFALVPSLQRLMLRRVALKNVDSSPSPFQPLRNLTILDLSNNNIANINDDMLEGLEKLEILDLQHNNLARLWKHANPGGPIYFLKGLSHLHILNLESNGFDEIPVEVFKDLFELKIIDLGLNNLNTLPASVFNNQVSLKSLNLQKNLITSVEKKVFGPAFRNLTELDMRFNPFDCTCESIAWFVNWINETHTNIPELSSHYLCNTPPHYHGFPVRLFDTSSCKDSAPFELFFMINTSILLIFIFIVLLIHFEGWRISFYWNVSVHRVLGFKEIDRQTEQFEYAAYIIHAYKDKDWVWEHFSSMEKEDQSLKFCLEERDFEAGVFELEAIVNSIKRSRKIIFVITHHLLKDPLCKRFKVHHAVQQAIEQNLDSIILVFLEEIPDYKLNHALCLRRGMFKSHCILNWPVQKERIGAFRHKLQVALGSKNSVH

Nc1ccn([C@@H]2O[C@H](COP(=O)(S)O[C@H]3[C@@H](O)[C@H](n4cnc5c(N)ncnc54)O[C@@H]3COP(=O)(S)O[C@H]3[C@@H](O)[C@H](n4ccc5c(=O)[nH]c(N)nc54)O[C@@H]3COP(=O)(S)O[C@H]3[C@@H](O)[C@H](n4ccc(N)nc4=O)O[C@@H]3COP(=O)(S)O[C@H]3[C@@H](O)[C@H](n4ccc5c(=O)[nH]c(N)nc54)O[C@@H]3COP(=O)(S)O[C@H]3[C@@H](O)[C@H](n4ccc(=O)[nH]c4=O)O[C@@H]3COP(=O)(S)O[C@H]3[C@@H](O)[C@H](n4ccc5c(=O)[nH]c(N)nc54)O[C@@H]3COP(=O)(S)O[C@H]3[C@@H](O)[C@H](n4cnc5c(N)ncnc54)O[C@@H]3COP(=O)(S)O[C@H]3[C@@H](O)[C@H](n4cnc5c(N)ncnc54)O[C@@H]3CO)[C@@H](OP(=O)(S)OC[C@H]3O[C@@H](n4ccc(=O)[nH]c4=O)[C@H](O)[C@@H]3OP(=O)(S)OC[C@H]3O[C@@H](n4ccc(=O)[nH]c4=O)[C@H](O)[C@@H]3OP(=O)(S)OCC(O)COP(=O)(S)O[C@H]3[C@@H](O)[C@H](n4ccc(=O)[nH]c4=O)O[C@@H]3COP(=O)(S)O[C@H]3[C@@H](O)[C@H](n4ccc(=O)[nH]c4=O)O[C@@H]3COP(=O)(S)O[C@H]3[C@@H](O)[C@H](n4ccc(N)nc4=O)O[C@@H]3COP(=O)(S)O[C@H]3[C@@H](O)[C@H](n4cnc5c(N)ncnc54)O[C@@H]3COP(=O)(S)O[C@H]3[C@@H](O)[C@H](n4ccc5c(=O)[nH]c(N)nc54)O[C@@H]3COP(=O)(S)O[C@H]3[C@@H](O)[C@H](n4ccc(N)nc4=O)O[C@@H]3COP(=O)(S)O[C@H]3[C@@H](O)[C@H](n4ccc5c(=O)[nH]c(N)nc54)O[C@@H]3COP(=O)(S)O[C@H]3[C@@H](O)[C@H](n4ccc(=O)[nH]c4=O)O[C@@H]3COP(=O)(S)O[C@H]3[C@@H](O)[C@H](n4ccc5c(=O)[nH]c(N)nc54)O[C@@H]3COP(=O)(S)O[C@H]3[C@@H](O)[C@H](n4cnc5c(N)ncnc54)O[C@@H]3COP(=O)(S)O[C@H]3[C@@H](O)[C@H](n4cnc5c(N)ncnc54)O[C@@H]3CO)[C@H]2O)c(=O)n1 (some centres undefined)
Activity [1]: inactive
fold change (FC) [2]: 0.5
remaining at 10 min [3]: 79%

Nc1ccn([C@@H]2O[C@H](COP(=O)(S)O[C@H]3[C@@H](O)[C@H](n4ccc5c(=O)[nH]c(N)nc54)O[C@@H]3COP(=O)(S)O[C@H]3[C@@H](O)[C@H](n4cnc5c(N)ncnc54)O[C@@H]3COP(=O)(S)O[C@H]3[C@@H](O)[C@H](n4cnc5c(N)ncnc54)O[C@@H]3COP(=O)(S)O[C@H]3[C@@H](O)[C@H](n4ccc5c(=O)[nH]c(N)nc54)O[C@@H]3COP(=O)(S)O[C@H]3[C@@H](O)[C@H](n4ccc(=O)[nH]c4=O)O[C@@H]3COP(=O)(S)O[C@H]3[C@@H](O)[C@H](n4ccc(=O)[nH]c4=O)O[C@@H]3COP(=O)(S)O[C@H]3[C@@H](O)[C@H](n4cnc5c(N)ncnc54)O[C@@H]3COP(=O)(S)O[C@H]3[C@@H](O)[C@H](n4cnc5c(N)ncnc54)O[C@@H]3CO)[C@@H](OP(=O)(S)OC[C@H]3O[C@@H](n4ccc(=O)[nH]c4=O)[C@H](O)[C@@H]3OP(=O)(S)OC[C@H]3O[C@@H](n4ccc5c(=O)[nH]c(N)nc54)[C@H](O)[C@@H]3OP(=O)(S)OCC(O)COP(=O)(S)O[C@H]3[C@@H](O)[C@H](n4ccc5c(=O)[nH]c(N)nc54)O[C@@H]3COP(=O)(S)O[C@H]3[C@@H](O)[C@H](n4ccc(=O)[nH]c4=O)O[C@@H]3COP(=O)(S)O[C@H]3[C@@H](O)[C@H](n4ccc(N)nc4=O)O[C@@H]3COP(=O)(S)O[C@H]3[C@@H](O)[C@H](n4ccc5c(=O)[nH]c(N)nc54)O[C@@H]3COP(=O)(S)O[C@H]3[C@@H](O)[C@H](n4cnc5c(N)ncnc54)O[C@@H]3COP(=O)(S)O[C@H]3[C@@H](O)[C@H](n4cnc5c(N)ncnc54)O[C@@H]3COP(=O)(S)O[C@H]3[C@@H](O)[C@H](n4ccc5c(=O)[nH]c(N)nc54)O[C@@H]3COP(=O)(S)O[C@H]3[C@@H](O)[C@H](n4ccc(=O)[nH]c4=O)O[C@@H]3COP(=O)(S)O[C@H]3[C@@H](O)[C@H](n4ccc(=O)[nH]c4=O)O[C@@H]3COP(=O)(S)O[C@H]3[C@@H](O)[C@H](n4cnc5c(N)ncnc54)O[C@@H]3COP(=O)(S)O[C@H]3[C@@H](O)[C@H](n4cnc5c(N)ncnc54)O[C@@H]3CO)[C@H]2O)c(=O)n1 (some centres undefined)
Activity [1]: inactive
fold change (FC) [2]: 0.7
remaining at 10 min [3]: 76%

Nc1ccn([C@@H]2O[C@H](COP(=O)(S)O[C@H]3[C@@H](O)[C@H](n4cnc5c(N)ncnc54)O[C@@H]3COP(=O)(S)O[C@H]3[C@@H](O)[C@H](n4cnc5c(N)ncnc54)O[C@@H]3CO)[C@@H](OP(=O)(S)OC[C@H]3O[C@@H](n4ccc(=O)[nH]c4=O)[C@H](O)[C@@H]3OP(=O)(S)OC[C@H]3O[C@@H](n4ccc5c(=O)[nH]c(N)nc54)[C@H](O)[C@@H]3OP(=O)(S)OC[C@H]3O[C@@H](n4cnc5c(N)ncnc54)[C@H](O)[C@@H]3OP(=O)(S)OC[C@H]3O[C@@H](n4cnc5c(N)ncnc54)[C@H](O)[C@@H]3OP(=O)(S)OC[C@H]3O[C@@H](n4ccc5c(=O)[nH]c(N)nc54)[C@H](O)[C@@H]3OP(=O)(S)OC[C@H]3O[C@@H](n4ccc(N)nc4=O)[C@H](O)[C@@H]3OP(=O)(S)OC[C@H]3O[C@@H](n4ccc(=O)[nH]c4=O)[C@H](O)[C@@H]3OP(=O)(S)OC[C@H]3O[C@@H](n4ccc(=O)[nH]c4=O)[C@H](O)[C@@H]3OP(=O)(S)OCC(O)COP(=O)(S)O[C@H]3[C@@H](O)[C@H](n4ccc(=O)[nH]c4=O)O[C@@H]3COP(=O)(S)O[C@H]3[C@@H](O)[C@H](n4ccc(=O)[nH]c4=O)O[C@@H]3COP(=O)(S)O[C@H]3[C@@H](O)[C@H](n4ccc(N)nc4=O)O[C@@H]3COP(=O)(S)O[C@H]3[C@@H](O)[C@H](n4ccc5c(=O)[nH]c(N)nc54)O[C@@H]3COP(=O)(S)O[C@H]3[C@@H](O)[C@H](n4cnc5c(N)ncnc54)O[C@@H]3COP(=O)(S)O[C@H]3[C@@H](O)[C@H](n4cnc5c(N)ncnc54)O[C@@H]3COP(=O)(S)O[C@H]3[C@@H](O)[C@H](n4ccc5c(=O)[nH]c(N)nc54)O[C@@H]3COP(=O)(S)O[C@H]3[C@@H](O)[C@H](n4ccc(=O)[nH]c4=O)O[C@@H]3COP(=O)(S)O[C@H]3[C@@H](O)[C@H](n4ccc(N)nc4=O)O[C@@H]3COP(=O)(S)O[C@H]3[C@@H](O)[C@H](n4cnc5c(N)ncnc54)O[C@@H]3COP(=O)(S)O[C@H]3[C@@H](O)[C@H](n4cnc5c(N)ncnc54)O[C@@H]3CO)[C@H]2O)c(=O)n1 (some centres undefined)
Activity [1]: inactive
fold change (FC) [2]: 1
remaining at 10 min [3]: 77%
